From ChEMBL document CHEMBL1153991, “Anthranilamide-based N,N-dialkylbenzamidines as potent and orally bioavailable factor Xa inhibitors: P4 SAR” (Bioorg Med Chem Lett, 2009) come the findings set out here.

Data set [1] is described as follows: Oral bioavailability in rat. In kind it is ADME, organism-based. The settings on record: in vivo.
The subject of a further data set is Plasma. Briefly: Anticoagulant activity in human plasma assessed as concentration required to double the thrombin generation time. The format is functional.
The nature of data set [2]: Volume of distribution in rat. In kind it is ADME, organism-based. As to conditions: in vivo.
Data set [3] addresses Tissue-type plasminogen activator (Homo sapiens, UniProt P00750). In words: Inhibition of tissue plasminogen activator.
A short description of data set [4]: Inhibition of kallikrein.
A further data set addresses Coagulation factor X (Homo sapiens, UniProt P00742). In words: Inhibition of Factor 10a.
In data set [5] the target is Vitamin K-dependent protein C (Homo sapiens) (UniProt P04070). Briefly: Inhibition of activated protein C.
The next data set has as its target Plasminogen (Homo sapiens, UniProt P00747). Briefly: Inhibition of plasmin.
Data set [6] can be described thus: Inhibition of trypsin.
The next data set concerns the target Prothrombin (Homo sapiens, UniProt P00734). Briefly: Inhibition of thrombin.
Data set [7] is described as follows: Clearance in Sprague-Dawley rat at 0.4 mg/kg, iv and 6 mg/kg, po. The format is ADME, organism-based. As to conditions: in vivo. An outline of the steps:
(§1)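 Sprague–Dawley rats dosed 0.4 mg/kg IV and 6 mg/kg PO. Derived PK parameters: F (%), t1/2 (h), CL (mL/min/kg), Vd (L/kg).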

Data set [8] in a line: Oral bioavailability in Beagle dog at 0.5 mg/kg. The format is ADME, organism-based, Canis lupus familiaris. The settings on record: in vivo. An outline of the steps:
(§2)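 Beagle dogs dosed 0.1 mg/kg IV and 0.5 mg/kg PO. Derived PK parameters: F (%), t1/2 (h), CL (mL/min/kg), Vd (L/kg).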

Data set [9] is described as follows: Protein binding in human plasma. The format is ADME, cell-free. The settings on record: read-out: PB (converted). The gist of the method: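 Plasma protein binding measured by ultrafiltration. Working solution added 1/100 to EDTA human plasma to a final 10 µM, incubated 37 °C for 30 min. Triplicate aliquots were centrifuged through filter devices for 25 min at 32 °C. Filtrate was mixed with acetonitrile containing internal standard and quantified by LC/MS/MS against standards prepared in ultrafiltered plasma.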

The nature of data set [10]: Half life in Sprague-Dawley rat at 0.4 mg/kg, iv and 6 mg/kg, po. In kind it is ADME, organism-based. The settings on record: in vivo. The gist of the method:
as §1

Data set [11] can be described thus: Clearance in Beagle dog at 0.1 mg/kg, iv and 0.5 mg/kg, po. The format is ADME, organism-based, Canis lupus familiaris. The settings on record: in vivo. The gist of the method: as §2
A short description of data set [12]: Oral bioavailability in Sprague-Dawley rat at 6 mg/kg. The format is ADME, organism-based. The settings on record: in vivo. An outline of the steps: as §1
The nature of data set [13]: Volume of distribution in Beagle dog at 0.1 mg/kg, iv and 0.5 mg/kg, po. In kind it is ADME, organism-based, Canis lupus familiaris. As to conditions: in vivo. The gist of the method:
as §2

A short description of data set [14]: Volume of distribution in Sprague-Dawley rat at 0.4 mg/kg, iv and 6 mg/kg, po. In kind it is ADME, organism-based. The settings on record: in vivo. The gist of the method: as §1
Data set [15] is described as follows: Half life in Beagle dog at 0.1 mg/kg, iv and 0.5 mg/kg, po. The settings on record: in vivo.

Sequence of Coagulation factor X (P00742 41-179 limits assumed): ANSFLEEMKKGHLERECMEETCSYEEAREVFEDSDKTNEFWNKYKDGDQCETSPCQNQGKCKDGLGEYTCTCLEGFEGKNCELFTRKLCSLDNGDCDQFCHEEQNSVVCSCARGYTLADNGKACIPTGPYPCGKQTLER
Sequence of Coagulation factor X (P00742 235-488 limits assumed): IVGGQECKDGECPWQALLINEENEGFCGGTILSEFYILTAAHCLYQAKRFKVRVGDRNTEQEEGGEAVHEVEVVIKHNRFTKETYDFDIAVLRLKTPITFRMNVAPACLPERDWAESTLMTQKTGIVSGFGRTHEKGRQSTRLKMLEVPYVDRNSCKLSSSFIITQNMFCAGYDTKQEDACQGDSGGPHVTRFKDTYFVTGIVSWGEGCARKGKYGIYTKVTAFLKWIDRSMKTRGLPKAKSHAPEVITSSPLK
Sequence of Tissue-type plasminogen activator (P00750 whole entry): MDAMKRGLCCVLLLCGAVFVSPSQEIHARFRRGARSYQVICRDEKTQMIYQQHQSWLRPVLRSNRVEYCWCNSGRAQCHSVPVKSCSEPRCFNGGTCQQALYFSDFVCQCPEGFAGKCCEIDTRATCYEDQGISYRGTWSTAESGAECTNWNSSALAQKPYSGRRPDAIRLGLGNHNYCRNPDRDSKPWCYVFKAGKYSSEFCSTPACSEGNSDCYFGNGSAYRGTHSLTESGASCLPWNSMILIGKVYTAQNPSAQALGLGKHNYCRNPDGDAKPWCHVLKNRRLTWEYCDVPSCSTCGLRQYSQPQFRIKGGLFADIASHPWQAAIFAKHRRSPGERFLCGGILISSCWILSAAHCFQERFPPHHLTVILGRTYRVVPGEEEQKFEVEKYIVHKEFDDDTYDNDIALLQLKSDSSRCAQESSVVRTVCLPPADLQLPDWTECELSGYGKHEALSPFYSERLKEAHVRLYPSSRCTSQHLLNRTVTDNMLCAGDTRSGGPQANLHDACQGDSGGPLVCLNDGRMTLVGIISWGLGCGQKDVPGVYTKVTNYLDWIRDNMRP
Sequence of Plasminogen (P00747 97-580 limits assumed): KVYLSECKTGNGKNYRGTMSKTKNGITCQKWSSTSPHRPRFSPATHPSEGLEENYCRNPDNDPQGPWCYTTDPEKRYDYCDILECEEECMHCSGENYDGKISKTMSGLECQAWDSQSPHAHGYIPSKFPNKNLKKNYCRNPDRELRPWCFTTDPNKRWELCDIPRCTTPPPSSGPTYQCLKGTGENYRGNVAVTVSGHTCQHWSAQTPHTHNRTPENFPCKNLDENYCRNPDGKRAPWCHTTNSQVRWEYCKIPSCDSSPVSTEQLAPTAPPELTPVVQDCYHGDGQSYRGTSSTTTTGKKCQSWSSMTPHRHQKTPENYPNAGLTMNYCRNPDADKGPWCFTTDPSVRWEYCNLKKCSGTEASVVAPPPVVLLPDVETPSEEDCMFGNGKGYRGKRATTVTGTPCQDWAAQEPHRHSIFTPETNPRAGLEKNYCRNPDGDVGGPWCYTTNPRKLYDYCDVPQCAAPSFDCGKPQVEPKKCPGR
Sequence of Plasminogen (P00747 581-810 limits assumed): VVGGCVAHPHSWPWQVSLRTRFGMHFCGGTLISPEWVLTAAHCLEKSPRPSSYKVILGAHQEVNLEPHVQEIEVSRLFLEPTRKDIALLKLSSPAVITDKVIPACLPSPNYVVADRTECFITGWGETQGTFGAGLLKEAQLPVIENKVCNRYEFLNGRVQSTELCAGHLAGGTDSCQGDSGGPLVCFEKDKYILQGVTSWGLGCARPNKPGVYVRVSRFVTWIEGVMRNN

The term bioavailability denotes the share of a dose that reaches the circulation, judged against a reference dose that is usually intravenous. Low readings indicate little systemic uptake, high ones much systemic uptake. The compound `N=C1NCCN1Cc1ccc(C(=O)Nc2ccc(Cl)cc2C(=O)Nc2ccc(Cl)cn2)cc1` came in with a bioavailability in [1] of under 1%. For the same compound, the Activity in the data set with Plasma turned out to be 0.58 µM.

`NS(=O)(=O)c1ccccc1-c1ccc(C(=O)Nc2ccccc2C(=O)Nc2ccc(Cl)cn2)cc1`: the bioavailability in [1] came to 35%. The Activity in the data set on Plasma was over 5 µM.

In the case of `N=C1OCCN1Cc1ccc(C(=O)Nc2ccc(Cl)cc2C(=O)Nc2ccc(Cl)cn2)cc1`, the Vd in data set [2] stood at 13.6 L/kg. Moreover, the Activity in the data set on Plasma is 0.56 µM.

For orientation: IC50 means the concentration that inhibits the measured activity by half. A high value points to a need for much substance. Take `N=C(N)c1ccc(C(=O)Nc2ccccc2C(=O)Nc2ccc(Cl)cn2)cc1`: the IC50 is over 10000 nM in data set [3]; 4900 nM in data set [4]; 4 nM at Coagulation factor X; over 10000 nM in data set [5]; over 10000 nM against Plasminogen; over 10000 nM in data set [6]. The IC50 on Prothrombin was over 10000 nM. The same compound yielded a bioavailability in data set [1] of under 5%.

Take `CONC(=N)c1ccc(C(=O)Nc2ccccc2C(=O)Nc2ccc(Cl)cn2)cc1`: the midpoint of inhibition against Coagulation factor X, the IC50, lay at 290 nM.

At Coagulation factor X, `N=C(NN)c1ccc(C(=O)Nc2ccccc2C(=O)Nc2ccc(Cl)cn2)cc1` registered an IC50 of 25 nM.

For the compound `CN(C)NC(=N)c1ccc(C(=O)Nc2ccccc2C(=O)Nc2ccc(Cl)cn2)cc1`, at Coagulation factor X, the IC50 came to 30 nM.

For `N=C(c1ccc(C(=O)Nc2ccccc2C(=O)Nc2ccc(Cl)cn2)cc1)N1CCS(=O)(=O)CC1`, it took 256 nM to reach half-maximal inhibition against Coagulation factor X (IC50).

Compound `N=C(c1ccc(C(=O)Nc2ccccc2C(=O)Nc2ccc(Cl)cn2)cc1)N1CCOCC1` showed an IC50 against Coagulation factor X of 7 nM.

For `N=C(c1ccc(C(=O)Nc2ccccc2C(=O)Nc2ccc(Cl)cn2)cc1)N1CCSCC1`, it took 12 nM to reach half-maximal inhibition on Coagulation factor X (IC50).

On to `CN1CCN(C(=N)c2ccc(C(=O)Nc3ccccc3C(=O)Nc3ccc(Cl)cn3)cc2)CC1`, for which the IC50 against Coagulation factor X amounted to 714 nM.

One may read the half-life as the time in which the quantity being followed falls by half. Higher therefore signals slow loss. As to `CN1CCN=C1c1ccc(C(=O)Nc2ccccc2C(=O)Nc2ccc(Cl)cn2)cc1`, the results for the clearance in [7] and in data set [11] were 7.1 mL/min/kg and 49.6 mL/min/kg, respectively. Also, the midpoint of inhibition at Coagulation factor X, the IC50, lay at 20 nM. The bioavailability was found to be 50% in data set [8] and 22% in [12]. For the same compound, the fraction unbound in [9] was 0.18. Further, the half-life in data set [10] is over 6 h; in [15], 2.2 h. For the same compound, the Vd in data set [13] was determined as 9.2 L/kg; in [14], 3.7 L/kg. The Activity in the data set with Plasma is 1.1 µM.

As for `CCN1CCN=C1c1ccc(C(=O)Nc2ccccc2C(=O)Nc2ccc(Cl)cn2)cc1`, at Coagulation factor X, the IC50 was 64 nM.

The compound `O=C(Nc1ccccc1C(=O)Nc1ccc(Cl)cn1)c1ccc(C2=NCCCN2)cc1` registered an IC50 against Coagulation factor X of 226 nM.

As for `CN(C)C(=N)c1ccc(C(=O)Nc2ccccc2C(=O)Nc2ccc(Cl)cn2)cc1`, the clearance in data set [7] is 16.8 mL/min/kg; in [11] it was 45.7 mL/min/kg. This compound registered a bioavailability in data set [8] of 69%. Moreover, the fraction unbound in data set [9] was 0.27. Moreover, the half-life in data set [10] is 4.3 h; in data set [15], 3.5 h. Moreover, the Vd in data set [13] was found to be 13.7 L/kg; in data set [14], 6.3 L/kg. Moreover, the Activity in the data set on Plasma was determined as 0.54 µM.

Consider `CN1CCCN=C1c1ccc(C(=O)Nc2ccccc2C(=O)Nc2ccc(Cl)cn2)cc1`, for which the IC50 against Coagulation factor X is 78 nM.

Turning to `CCN(C)C(=N)c1ccc(C(=O)Nc2ccccc2C(=O)Nc2ccc(Cl)cn2)cc1`, the half-maximal inhibitory concentration (IC50) against Coagulation factor X turned out to be 6 nM.

The compound `N=C(c1ccc(C(=O)Nc2ccccc2C(=O)Nc2ccc(Cl)cn2)cc1)N1CCCC1` registered an IC50 against Coagulation factor X of 8 nM.

Compound `CCN(CC)C(=N)c1ccc(C(=O)Nc2ccccc2C(=O)Nc2ccc(Cl)cn2)cc1` came in with an IC50 against Coagulation factor X of 10 nM.

Turning to `CCNC(=N)c1ccc(C(=O)Nc2ccccc2C(=O)Nc2ccc(Cl)cn2)cc1`, the IC50 against Coagulation factor X came to 93 nM.

In turn, `N=C(c1ccc(C(=O)Nc2ccccc2C(=O)Nc2ccc(Cl)cn2)cc1)N1CCC1` showed an IC50 on Coagulation factor X of 8 nM.

For `N=C(c1ccc(C(=O)Nc2ccccc2C(=O)Nc2ccc(Cl)cn2)cc1)N1CCNCC1`, it took 38 nM to reach half-maximal inhibition against Coagulation factor X (IC50).

For the compound `N=C(c1ccc(C(=O)Nc2ccccc2C(=O)Nc2ccc(Cl)cn2)cc1)N1CCCCC1`, the clearance in data set [7] was found to be 32.2 mL/min/kg. Half-maximal inhibition against Coagulation factor X (IC50) required 3 nM. Also, in data set [9], the fraction unbound was 0.11. Moreover, the half-life in data set [10] is 6 h. In addition, the bioavailability in [12] worked out at 18%. Besides, the Activity in the data set with Plasma came out at 0.36 µM. The same compound came in with a Vd in data set [14] of 16.7 L/kg.

Turning to `N=C(NO)c1ccc(C(=O)Nc2ccccc2C(=O)Nc2ccc(Cl)cn2)cc1`, 35 nM corresponded to half-maximal inhibition on Coagulation factor X (IC50).

In the case of `O=C(Nc1ccccc1C(=O)Nc1ccc(Cl)cn1)c1ccc(C2=NCCN2)cc1`, the midpoint of inhibition against Coagulation factor X, the IC50, lay at 316 nM.

At Coagulation factor X, `CCCN(C)C(=N)c1ccc(C(=O)Nc2ccccc2C(=O)Nc2ccc(Cl)cn2)cc1` returned an IC50 of 9 nM.

As for `CNC(=N)c1ccc(C(=O)Nc2ccccc2C(=O)Nc2ccc(Cl)cn2)cc1`, the midpoint of inhibition at Coagulation factor X, the IC50, lay at 23 nM.
